# Assay results of several laboratories.
# Matrix: plasma
SMILES,host,route,dose,notes,quantity,result
CN(C(=O)c1ccn2ncc(-c3ccc(C(N)=O)cc3)c2c1)c1ccc(C#N)cn1,female C57BL/6 mouse,intravenous,1 mg/kg,,AUC,2.68 µM·h
Cc1c(C(=O)O)ccc2c3n(nc12)[C@@H]1[C@H](C3)N(CC2CC2)[C@@]2(C(=O)Nc3cc(Cl)ccc32)[C@H]1c1cccc(Cl)c1F,female mouse,oral,5 mg/kg,,AUC(0-inf),125 µM·h
C=CS(=O)(=O)c1ccc(Nc2nc(OCC3CCCCC3)c3nc[nH]c3n2)cc1,male BALB/c mouse,intravenous,20 mg/kg,single dose,AUC(0-t),124 ng·h/mL
CCOC(=O)CN(C(=O)c1ccn2ncc(-c3ccc(C(=O)NC)cc3)c2c1)c1ccc(Cl)cc1,female C57BL/6 mouse,oral,10 mg/kg,,AUC,1.18 µM·h
CCN1CCN(Cc2ccc(NC(=O)c3ccc(C)c(NC(=O)c4cncc(-c5cccs5)c4)c3)cc2C(F)(F)F)CC1,mouse,intraperitoneal,20 mg/kg,single dose,AUC(0-t),1990 ng·h/mL
Cc1cc2sc(N)nc2c2cccnc12,female BALB/c mouse,intraperitoneal,30 mg/kg,single dose,AUC(0-inf),45600 ng·h/mL
CCOc1ccc(N(C)S(=O)(=O)c2cc(Cl)sc2C(=O)Nc2cc(Cl)cc(C(=O)O)c2)cc1OC,male C57BL/6 mouse,intraperitoneal,10 mg/kg,,AUC(0-t),5810 ng·h/mL
Nc1ncn([C@H]2C[C@H](O)[C@@H](CO)O2)c(=O)n1,female C57BL/6 mouse,oral,0.4 mg/kg,,AUC(0-inf),71 ng·h/mL
CN1CCN(C(=O)[C@H](CCCN[C@@H]2C[C@H]2c2ccc(F)cc2)NC(=O)c2ccc(-n3ccnn3)cc2)CC1,CD-1 mouse,intravenous,3 mg/kg,,AUC(0-t),2.52 µM·h
CC(=O)O[C@@]12CO[C@@H]1C[C@H](O)[C@@]1(C)C(=O)[C@H](O)C3=C(C)[C@@H](OC(=O)[C@H](O)[C@@H](NC(=O)OC(C)(C)C)c4ccccc4)C[C@@](O)([C@@H](OC(=O)c4ccccc4)[C@H]21)C3(C)C,male Kunming mouse,oral,20 mg/kg,,AUC(0-t),14.7 ng·h/mL
COc1cc2c(NC3CCN(CCCC(=O)NCCCCCCCCCCCC(=O)N[C@H](C(=O)N4C[C@H](O)C[C@H]4C(=O)NCc4ccc(-c5scnc5C)cc4)C(C)(C)C)CC3)nc(N3CCC(F)(F)CC3)nc2cc1OCCCN1CCCC1,male C57BL/6 mouse,intraperitoneal,50 mg/kg,single dose,AUC(0-t),61 µM·h
